Data published in ChEMBL document CHEMBL1130053, “Synthesis and biological evaluation of the enantiomers of the potent and selective A1-adenosine antagonist 1,3-dipropyl-8-[2-(5,6-epoxynorbonyl)]-xanthine” (J Med Chem, 1997).

What was measured:
Adenosine receptor A1 [1] = target: T1, Adenosine receptor A1 (Homo sapiens, UniProt P30542); experiment: Inhibition of binding to membranes from HEK293 cells expressing human Adenosine A1 receptor; type: cell membranes
T1 sequence (P30542 whole entry): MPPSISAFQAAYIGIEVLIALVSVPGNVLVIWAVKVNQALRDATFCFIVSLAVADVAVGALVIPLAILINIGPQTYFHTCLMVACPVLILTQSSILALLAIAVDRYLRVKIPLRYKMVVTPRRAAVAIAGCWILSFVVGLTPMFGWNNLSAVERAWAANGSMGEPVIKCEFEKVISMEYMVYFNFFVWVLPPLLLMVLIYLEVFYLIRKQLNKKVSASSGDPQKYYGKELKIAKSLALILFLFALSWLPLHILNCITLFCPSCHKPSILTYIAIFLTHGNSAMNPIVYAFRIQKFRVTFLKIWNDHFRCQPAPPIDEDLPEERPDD

Rattus norvegicus [2] = experiment: Potassium ion output (collected per 4 h) in Saline -Loaded Rats at 0.1 mg /kg intravenous dose; type: functional
Outline: (§1)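 Sprague-Dawley rats (250-350 g), 2 h equilibration, then tail-vein dosing (vehicle 50% saline/40% PEG/10% ethanol, 1.0 mL/kg). This was followed at once by 40 mL/kg saline po. Urine collected 4 h in metabolic cages, volume by weight, Na⁺/K⁺ by flame photometry. n = 6-7 per dose, mean ± SEM, 1-way ANOVA with Bonferroni test versus vehicle.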

Rattus norvegicus [3] = experiment: Potassium ion output (collected per 4 h) in Saline -Loaded Rats at 1.0 mg /kg intravenous dose; type: functional; outline: as §1
Rattus norvegicus [4] = experiment: Sodium ion output (collected per 4 h) in Saline -Loaded Rats at 0.1 mg /kg intravenous dose; type: functional; outline: as §1
Rattus norvegicus [5] = experiment: Urine output (collected per 4 h) in Saline -Loaded Rats at 1.0 mg /kg intravenous dose; type: functional; outline: as §1
Rattus norvegicus [6] = experiment: Urine output (collected per 4 h) in Saline -Loaded Rats at 0.1 mg /kg intravenous dose; type: functional; outline: as §1
Rattus norvegicus [7] = experiment: Urine output (collected per 4 h) in Saline -Loaded Rats at 0.01 mg /kg intravenous dose; type: functional; outline: as §1
Adenosine A2 receptor = Adenosine A2 receptor (Rattus norvegicus, UniProt P29276+P30543); experiment: Binding affinity for Adenosine A2 receptor from rat striatal membranes
Adenosine receptor A1 [8] = target: T2, Adenosine receptor A1 (Cavia porcellus, UniProt P47745); experiment: Binding affinity for Adenosine A1 receptor from Guinea pig membranes
T2 sequence (P47745 whole entry): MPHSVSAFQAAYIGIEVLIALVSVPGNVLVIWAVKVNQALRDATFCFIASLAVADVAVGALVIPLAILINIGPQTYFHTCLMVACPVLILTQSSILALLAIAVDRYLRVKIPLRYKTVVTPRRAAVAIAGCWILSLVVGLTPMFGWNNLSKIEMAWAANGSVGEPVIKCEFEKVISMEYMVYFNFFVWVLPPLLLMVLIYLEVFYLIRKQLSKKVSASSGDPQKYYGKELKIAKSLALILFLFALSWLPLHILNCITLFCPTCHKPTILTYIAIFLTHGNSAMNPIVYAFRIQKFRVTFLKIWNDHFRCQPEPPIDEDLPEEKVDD

Adenosine receptor A1 [9] = target: T3, Adenosine receptor A1 (Rattus norvegicus, UniProt P25099); experiment: Binding affinity for Adenosine A1 receptor of rat forebrain
T3 sequence (P25099 whole entry): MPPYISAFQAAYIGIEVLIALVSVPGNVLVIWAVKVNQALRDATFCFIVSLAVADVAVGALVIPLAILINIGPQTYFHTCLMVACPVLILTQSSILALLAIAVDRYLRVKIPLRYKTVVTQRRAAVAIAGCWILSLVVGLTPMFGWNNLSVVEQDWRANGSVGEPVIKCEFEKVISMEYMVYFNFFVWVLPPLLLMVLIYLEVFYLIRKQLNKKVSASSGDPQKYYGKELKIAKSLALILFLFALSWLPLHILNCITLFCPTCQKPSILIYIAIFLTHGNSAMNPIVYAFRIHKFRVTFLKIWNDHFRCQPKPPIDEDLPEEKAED

Rattus norvegicus [10] = experiment: Sodium ion output (collected per 4 h) in Saline -Loaded Rats at 1.0 mg /kg intravenous dose; type: functional; outline: as §1
Rattus norvegicus [11] = experiment: Potassium ion output (collected per 4 h) in Saline -Loaded Rats at 0.01 mg /kg intravenous dose; type: functional; outline: as §1
Rattus norvegicus [12] = experiment: Sodium ion output (collected per 4 h) in Saline -Loaded Rats at 0.01 mg /kg intravenous dose; type: functional; outline: as §1

Row | SMILES | Ki (Adenosine receptor A1 [1]) [nM] | K+ output (Rattus norvegicus [2]) [mmol/kg] | K+ output (Rattus norvegicus [3]) [mmol/kg] | Na+ output (Rattus norvegicus [4]) [mmol/kg] | Urine output (Rattus norvegicus [5]) [mL/kg] | Urine output (Rattus norvegicus [6]) [mL/kg] | Urine output (Rattus norvegicus [7]) [mL/kg] | Ki (Adenosine A2 receptor) [nM] | Ki (Adenosine receptor A1 [8]) [nM] | Ki (Adenosine receptor A1 [9]) [nM] | Na+ output (Rattus norvegicus [10]) [mmol/kg] | K+ output (Rattus norvegicus [11]) [mmol/kg] | Na+ output (Rattus norvegicus [12]) [mmol/kg]
1 | CCCn1c(=O)c2nc(C3CC4CC3C3OC43)[nH]c2n(CCC)c1=O (stereo in doubt) | 0.82 | 1.22 | 1.42 | 5.14 | 43.2 | 33 | 23.2 | 309 | 3.15 | 1.43 | 6.54 | 1.1 | 3.54
2 | CCCn1c(=O)c2nc(C3CC4CC3C3OC43)[nH]c2n(CCC)c1=O (stereo in doubt; 12) | 0.45 | 1.34 | 1.09 | 5.29 | 37.1 | 35.1 | 21.7 | 1250 | 1.43 | 0.67 | 5.86 | 0.75 | 3.02
3 | CCCn1c(=O)c2nc(C34CC5CC(CC3C5)C4)[nH]c2n(CCC)c1=O [ROLOFYLLINE] |  |  |  |  |  |  |  | 510 |  |  |  |  | 
4 | CCCn1c(=O)c2nc(C3CC4CC3C3OC43)[nH]c2n(CCC)c1=O (stereo in doubt; 8) | 0.8 | 0.89 | 1.84 | 4.56 | 44.1 | 31.3 | 26.8 | 551 | 3.17 | 5.12 | 5.99 | 0.97 | 3.8
